Results: the array DNA melting data of Ke et al. (doi:10.1101/2024.01.08.574731)

How the values were obtained:
[1] = folding enthalpy; higher = less favourable; fluorescence melt of hairpins on a sequencing array, two-state fit; conditions: sodium 0.088 M
Outline: (§1)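 Cy3 fluorescence of library hairpins on a sequenced MiSeq flow cell, with annealed Cy3 and quencher oligos, was imaged in 50 mM Na-HEPES pH 8.0, 25 mM NaCl in 2.5 °C steps up to 60 °C. Signals were normalised to pre-quench Cy3 and to control variants. Melting temperature and folding enthalpy came from bootstrapped two-state fits, inverse-variance combined over four replicates. Fitted temperatures were raised by 9.35 °C to match UV melts.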

[2] = melting temperature; fluorescence melt of hairpins on a sequencing array, two-state fit, raised by 9.35 °C to match UV melts; conditions: sodium 0.088 M
Outline: as §1

Row | Sequence | folding enthalpy [1] [kcal/mol] | Tm [2] [°C]
1 | GCTGTTGGAAACAACGGC ((.((((....)))).)) | -39.8 | 54.3
2 | GCTTAAGGAAACTCAAGC ((((.((....)).)))) | -17.8 | 28.3
3 | GCTTAAGGAAACTTAGGC ((.((((....)))).)) | -23 | 36.3
4 | GCTTACGAAAGTACTAGC ((((((....)))..))) | -13.6 | 31.8
5 | GCTTACGAAAGTAGAGC ((((((....))).))) | -24.4 | 43.3
6 | GCTTACGAAAGTATCAGC ((((((....)))..))) | -14.2 | 33.1
7 | GCTTAGCGAAAGCAAGGC ((.(.((....)).).)) | -13.5 | 38.1
8 | GCTTAGCGAAAGCGAGGC ((.(.((....)).).)) | -15.4 | 51.8
9 | GCTTAGCGAAAGCTTCGC ((..(((....)))..)) | -15 | 42.9
10 | GCTTAGCGAAAGCTTGGC ((..(((....)))..)) | -18.3 | 47
11 | GCTTAGGGAAACCTGAGC (((.(((....))).))) | -32.8 | 46.7
12 | GCTTATCGAAAGATCAGC (((.(((....))).))) | -25.3 | 44
13 | GCTTATGAAAATAAGC ((((((....)))))) | -31.8 | 51.6
14 | GCTTATGGAAACACAAGC ((((.((....)).)))) | -26.2 | 33.2
15 | GCTTCACGAAAGTGAGC (((.(((....)))))) | -17.8 | 51
16 | GCTTCATCGAAAGATAGC (((..(((....)))))) | -13 | 28.3
17 | GCTTCCCGAAAGGGCAGC (((.(((....))).))) | -32.5 | 53.3
18 | GCTTCCGAAAGGAAGAGC ((((((....)))..))) | -13 | 55
19 | GCTTCCGAAAGGACCAGC ((((((....)))..))) | -14.2 | 31.2
20 | GCTTCCGAAAGGAGAGC ((((((....))).))) | -22.3 | 49.2
21 | GCTTCCGAAAGGAGTAGC ((((((....)))..))) | -24.3 | 43.6
22 | GCTTCCGAAAGGATAAGC ((((((....)))..))) | -22.8 | 44.2
23 | GCTTCCGAAAGGATGAGC ((((((....)))..))) | -18.7 | 41.2

Row | Sequence | folding enthalpy [1] [kcal/mol] | Tm [2] [°C]
24 | GCTTCCGGAAACGGAAAC (.(((((....))))).) | -14.7 | 40.5
25 | GCTTCGCGAAAGCAATGC ((.(.((....)).).)) | -16.4 | 33.2
26 | GCTTCGCGAAAGCCAGGC ((.(.((....)).).)) | -9.39 | 30.3
27 | GCTTCGCGAAAGCGACGC ((.((((....)))).)) | -22.5 | 60.9
28 | GCTTCGCGAAAGCGCAGC (((.(((....))).))) | -30.7 | 54.1
29 | GCTTCGCGAAAGCTACGC ((.(.((....)).).)) | -12.6 | 42.9
30 | GCTTCTGGAAACAGAAGC (((((((....))))))) | -49 | 64.9
31 | GCTTGACGAAAGTCAGC (((.(((....)))))) | -23.5 | 55.6
32 | GCTTGACGAAAGTCGAGC (((.(((....))).))) | -39 | 63.1
33 | GCTTGAGGAAACTCAAAC (.(((((....))))).) | -13.8 | 30.6
34 | GCTTGCGAAAGCACCAGC ((((((....)))..))) | -8.92 | 34.8
35 | GCTTGCGAAAGCAGAAGC ((((((....)))..))) | -21.7 | 47.2
36 | GCTTGCGAAAGCAGAGC ((((((....))).))) | -18.6 | 52.7
37 | GCTTGCGAAAGCATTAGC ((((((....)))..))) | -15.2 | 42
38 | GCTTGCGCGAAAGCGAGC (((..(((....)))))) | -13.3 | 56.2
39 | GCTTGCGGAAACGCAAAC (.(((((....))))).) | -12.4 | 44.6
40 | GCTTGCGGAAACGTAGGC ((.(.((....)).).)) | -11.7 | 38.6
41 | GCTTGGAAACAAGC (((((....))))) | -31 | 53.7
42 | GCTTGGCGAAAGCCCCGC ((..(((....)))..)) | -12 | 35.8
43 | GCTTGGCGAAAGCCTTGC ((..(((....)))..)) | -18.1 | 43.5
44 | GCTTGGCGAAAGCTACGC ((.(.((....)).).)) | -14.8 | 43.3
45 | GCTTGGCGAAAGCTATGC ((.(.((....)).).)) | -15.6 | 47.9
46 | GCTTGGGGAAACCCGAGC (((.(((....))).))) | -41.7 | 56.7

Row | Sequence | folding enthalpy [1] [kcal/mol] | Tm [2] [°C]
47 | GCTTGGGGAAACCTGAGC (((..((....))..))) | -30.3 | 40
48 | GCTTGTGGAAACATGAGC (((..((....))..))) | -29.4 | 37.7
49 | GCTTTACGAAAGTAAGC (((.(((....)))))) | -22.7 | 46.2
50 | GCTTTAGCGAAAGCTAGC (((..(((....)))))) | -8.44 | 42.3
51 | GCTTTAGGAAACTAAAGC (((((((....))))))) | -39.1 | 54.4
52 | GCTTTAGGAAACTAAGGC ((.((((....)))).)) | -27.7 | 37
53 | GCTTTCCCGAAAGGGAGC (((..(((....)))))) | -10.2 | 34.3
54 | GCTTTCGAAAGAAACAGC ((((((....)))..))) | -16.3 | 32.8
55 | GCTTTCGAAAGAAGAAGC ((((((....)))..))) | -22.2 | 32.1
56 | GCTTTCGAAAGAAGAGC ((((((....))).))) | -17.5 | 37.3
57 | GCTTTCGAAAGAAGCAGC ((((((....)))..))) | -12.9 | 35.4
58 | GCTTTCGAAAGAAGGAGC ((((((....)))..))) | -17.8 | 31.5
59 | GCTTTCGGAAACGAAAAC (.(((((....))))).) | -22.4 | 36.4
60 | GCTTTCGGAAACGGAAGC ((((.((....)).)))) | -39.8 | 53.2
61 | GCTTTGCGAAAGCACAGC (((.(((....))).))) | -47.5 | 50.7
62 | GCTTTGCGAAAGCACTGC ((..(((....)))..)) | -17.5 | 43
63 | GCTTTGCGAAAGCAGTGC ((..(((....)))..)) | -13.8 | 38.4
64 | GCTTTGCGAAAGCATGGC ((..(((....)))..)) | -16.7 | 49.5
65 | GCTTTGCGAAAGCCCAGC (((..((....))..))) | -14.1 | 31.5
66 | GCTTTGCGAAAGCGAAGC ((((.((....)).)))) | -37.2 | 66.2
67 | GCTTTGCGAAAGCGACGC ((.(.((....)).).)) | -15.2 | 47.6
68 | GCTTTGCGAAAGCTAGGC ((.(.((....)).).)) | -15.7 | 44.7
